Measured values collected from several papers.
Compare with care: the assays were run in different laboratories. Converted amounts (≈) assume the structure as drawn.
Organism: Pseudomonas aeruginosa

SMILES	test	system	conditions	endpoint	value
CC(C)(C)OC(=O)N[C@@H]1CCN(c2cc(C(=O)NCC(=O)O)ccc2NC(=O)c2cc(Br)c(Br)[nH]2)C1	microbial growth, broth dilution	ATCC27853	–	MIC	> 32 µg/mL
C[C@@H](O)[C@H]1C(=O)N2C(C(=O)O)=C(S[C@@H]3CN[C@H](C(=O)N(C)C)C3)[C@H](C)[C@H]12	microbial growth, broth dilution	ATCC27853	20 h	MIC	< 0.5 µg/mL
Cc1[nH]c(C(=O)Nc2ccc(C(=O)NCC(=O)O)cc2N2CC[C@@H](N)C2)c(Cl)c1Cl.Cl	microbial growth, broth dilution	ATCC27853	–	MIC	> 32 µg/mL
COc1cc(C=Nc2ccc(Cl)cc2Cl)ccc1O	microbial growth, disc diffusion	–	2000 µg/mL, 24 h	inhibition zone	14.4 mm
COc1cc(C#CC(O)CC(C)C)ccc1O (stereo not drawn)	microbial growth, absorbance	–	100 µM, 24 h	activity vs control	93%
COc1cc(Cc2cnc(N)nc2N)cc(OC)c1OC	microbial growth, broth dilution	ATCC27853	–	MIC	8 µg/mL
Cc1[nH]c(C(=O)Nc2ccc(-c3n[nH]c(=O)o3)cc2N2CCC[C@H](N)C2)c(Cl)c1Cl.Cl	microbial growth, broth dilution	ATCC27853	–	MIC	16 µg/mL
COc1cc(C#CC(=O)C2CCCCC2)ccc1O	microbial growth, absorbance	–	100 µM, 24 h	activity vs control	80%
CC(C)NCC(COc1cccc2ccccc12)OC(=O)C=Cc1ccc(O)c(O)c1 (stereo not drawn)	microbial growth, broth dilution	ATCC27853	–	MIC	64 µg/mL
CC(C)(C)OC(=O)N1CCN(c2cc(C(=O)NCC(=O)O)ccc2NC(=O)c2cc(Br)c(Br)[nH]2)CC1	microbial growth, broth dilution	ATCC27853	–	MIC	> 32 µg/mL
O=C(O)c1cn(C2CC2)c2cc(N3CCNCC3)c(F)cc2c1=O	microbial growth	ATCC27853	–	MIC	2 µM
Cc1[nH]c(C(=O)Nc2ccc(C(=O)NCC(=O)O)cc2N2CCN(C(=O)OC(C)(C)C)CC2)c(Cl)c1Cl	microbial growth, broth dilution	ATCC27853	–	MIC	> 32 µg/mL
COc1cccc(C(O)C#Cc2ccc(O)c(OC)c2)c1 (stereo not drawn)	microbial growth, absorbance	–	10 µM, 24 h	activity vs control	96%
C[C@H]1COc2c(N3CCN(C)CC3)c(F)cc3c(=O)c(C(=O)O)cn1c23	microbial killing	ATCC47085	–	MBC	7.81 µg/mL (≈ 21.6 µM)
COc1ccccc1C(=O)C#Cc1ccc(F)c(F)c1	microbial growth, absorbance	–	10 µM, 24 h	activity vs control	86%
COc1cc(C=Nc2ccc(C)cc2Cl)ccc1O	microbial growth, disc diffusion	–	2000 µg/mL, 24 h	inhibition zone	12.7 mm
CCCC(=O)C#Cc1ccc(O)c(OC)c1	microbial growth, absorbance	–	100 µM, 24 h	activity vs control	94%
Nc1ccccc1OC(=O)C=Cc1ccc(O)c(O)c1	microbial growth, broth dilution	ATCC27853	–	MIC	32 µg/mL
